Data from paper PMC3994405 (Clinical cancer research : an official journal of the …, 2014).
Like-named read-outs stand apart in the source and are kept apart here.

Tested on: peptide-MHC reactive CD8 T cells in PBLs from healthy donors
Format: cell-based, human
Details: PBLs after enrichment and 2-3 weeks culture
Summary of the method: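 PBLs washed in PBS with 2% FBS and stained with 0.1ug of each PE-coupled peptide-MHC multimer, 1h at 4°C. Anti-PE microbeads were added for 15 min, then magnetic column capture. Enriched cells were expanded 2–3 weeks in X-vivo with 5% human serum, 100 U/ml IL-2, 15 ng/ml IL-15, autologous negative-fraction feeders and anti-CD3/CD28 beads. Cells were then analysed by two-colour combinatorial multimer staining on lymphocyte/single/live/CD8 gates.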

Sequence	Healthy Donors: number of times a response was detected/number of investigated HLA matched individuals (HLA-A11 restriction)	Healthy Donors: number of times a response was detected/number of investigated HLA matched individuals (HLA-A3 restriction)	other results
NLPAYSVARV			Healthy Donors: number of times a response was detected/number of investigated HLA matched individuals (HLA-A2 restriction): 1/16
LPRYFNVTL			Healthy Donors: number of times a response was detected/number of investigated HLA matched individuals (HLA-B7 restriction): 1/13
VTLRKRWVK	1/7		
SLFSNLMPK	2/7A11		
TVLGRKMTPK		1/14	
KMALHGLPR		1/14	
